Bioassay records as filed in PubChem.
This is a sample that favours compounds with a hit; in the whole collection about 3% have one here.
UBC13 inh: UBC13 polyubiquitin chain formation inhibitors, primary screen, biochemical, TR-FRET, uHTS; Ubiquitin-conjugating enzyme E2 N (Homo sapiens), P61088; inhibition, % at 20 µM; hit rate 0.47% among 330,000; in the data active = inhibition above about 45%, passing the limit was not always enough
Target sequence (P61088 whole entry, looked up): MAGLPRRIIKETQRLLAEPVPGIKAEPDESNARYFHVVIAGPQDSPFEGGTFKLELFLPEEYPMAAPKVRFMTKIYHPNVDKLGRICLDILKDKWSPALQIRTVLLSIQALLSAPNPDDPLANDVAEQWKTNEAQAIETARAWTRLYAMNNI
SENP6 inh: SENP6 protease inhibitors, primary screen, biochemical, luminescence, uHTS. AID 2599, 2010. Sentrin-specific protease 6 (Homo sapiens), Q9GZR1. Recombinant SENP6 catalytic domain, aminoluciferin luminescence. hit rate 1.8% among 330,000. inhibition, % at 10 µM;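 active = inhibition above about 50% at the single tested dose, limit read from the data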;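 also: plate controls were DMSO wells with enzyme for no effect and DMSO wells lacking enzyme for full effect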
Target sequence (Q9GZR1 628-1112 limits assumed): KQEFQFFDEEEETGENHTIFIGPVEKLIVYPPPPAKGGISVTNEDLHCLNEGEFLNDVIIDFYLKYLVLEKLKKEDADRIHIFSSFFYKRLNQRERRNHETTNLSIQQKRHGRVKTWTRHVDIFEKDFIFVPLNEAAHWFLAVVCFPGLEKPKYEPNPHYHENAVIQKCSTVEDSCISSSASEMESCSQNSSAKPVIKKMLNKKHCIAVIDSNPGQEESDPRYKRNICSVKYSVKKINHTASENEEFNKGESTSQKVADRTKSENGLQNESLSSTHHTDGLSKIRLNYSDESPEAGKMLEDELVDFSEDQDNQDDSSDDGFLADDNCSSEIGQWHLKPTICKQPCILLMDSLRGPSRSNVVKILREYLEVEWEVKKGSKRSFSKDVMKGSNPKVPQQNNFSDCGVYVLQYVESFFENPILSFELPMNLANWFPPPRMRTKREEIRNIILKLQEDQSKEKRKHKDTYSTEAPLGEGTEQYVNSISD
Apaf-1 inh: inhibitors of human Apaf-1 apoptosome, primary screen, biochemical, DEVD-Rh110 fluorescence, uHTS | inhibition, % at 20 µM | reconstituted apoptosome caspase-3 activity | AID 489030, 2010 | Apoptotic protease-activating factor 1 (Homo sapiens), O14727 | hit rate 0.71% among 330,000; active = inhibition of at least 40% at 20 µM;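 also: plate controls were DMSO wells for no effect and DEVD-CHO caspase inhibitor wells for full effect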
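Material: cell-free apoptosome with Apaf-1, procaspase-3 and caspase-9; Buffer or medium: Hepes pH 7.5 with detergent and BSA; Reagent: cytochrome c trigger plus (Z-DEVD)2-Rh110 caspase-3 substrate; Times: compound with Apaf-1, dATP, procaspase-3 30 min, then 50 min reaction, room temperature; Technique: Rh110 fluorescence intensity.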
SENP7 block: SENP7 protease inhibitors, primary screen, biochemical, luminescence, uHTS; Sentrin-specific protease 7 (Homo sapiens), Q9BQF6; recombinant SENP7, Z-RLRGG-aminoluciferin luminescence, 40 min; inhibition, % at 5 µM; hit rate 1.5% among 330,000;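 active = inhibition above about 50% at the single test dose, limit read from the data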;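 also: plate controls were DMSO with enzyme for no effect and no enzyme buffer wells for full effect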
SENP8 block-1: human SENP8 protease inhibitors, primary screen, biochemical, fluorescence, Nedd8 protein substrate, uHTS; Sentrin-specific protease 8 (Homo sapiens), Q96LD8; recombinant SENP8; inhibition, % at 20 µM; hit rate 0.64% among 360,000; AID 602440, 2012; in the data active = inhibition mostly above about 40%, no sharp cut-off; inactive = mostly below about 27%
SENP8 block-2: SENP8 protease inhibitors, primary screen, biochemical, luminescence; hit rate 1.2% among 330,000; purified SENP8, Z-RLRGG-aminoluciferin cleavage; inhibition, % at 10 µM; Sentrin-specific protease 8 (Homo sapiens), Q96LD8; in the data active = inhibition above about 50%
Apaf-1 inh conf2: Apaf-1 inhibitors, single-dose retest, confirmation, biochemical, fluorescence, DEVD-Rh110, 20 µM. shares compounds with Apaf-1 inh. reconstituted apoptosome, caspase-3 DEVD-Rh110 fluorescence. inhibition, % at 20 µM. hit rate 25% among 1,800. AID 504614, 2011;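 active = mean inhibition of at least 40% at 20 µM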;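 also: plate controls were DMSO wells for no effect and DEVD-CHO caspase inhibitor control wells for full effect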
Rh110 interf inh: Rh110 fluorescence interference by putative Apaf-1 inhibitors, confirmation, artefact control for Apaf-1 inhibitor project, biochemical, 20 µM; quenched caspase reaction; AID 504615, 2011; shares compounds with Apaf-1 inh; activation (fluorescence interference), % at 20 µM; 1,800 tested, under 10 active;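 active = signal rise of 40% or more at 20 µM, treated as a fluorescence artifact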
Starred values were filed as active, the others as inactive.

How did CCCN(CC(=O)Nc1ccccc1C)C(=O)COc1ccc2c(c1)CCC2 do in these assays?
UBC13 inh: 14; SENP6 inh: 6; Apaf-1 inh: 60*; SENP7 block: 4; SENP8 block-1: 10; SENP8 block-2: 7; Apaf-1 inh conf2: 37; Rh110 interf inh: 5

What do the screens show for `CCOC(=O)c1ccc(N2CSC3=C(C#N)C(c4cccs4)CC(=O)N3C2)cc1` (centres undefined)?
UBC13 inh: 0; SENP6 inh: 10; Apaf-1 inh: 55*; SENP7 block: 29; SENP8 block-1: 27; SENP8 block-2: 15; Apaf-1 inh conf2: 18; Rh110 interf inh: 2

Results for CN1CCN(C2=C(NS(=O)(=O)c3cccs3)C(=O)c3ccccc3C2=O)CC1 ?
UBC13 inh: -96; SENP6 inh: 17; Apaf-1 inh: 31; SENP7 block: 7; SENP8 block-1: 30; SENP8 block-2: 9

What do the screens show for `Cc1ccc(S(=O)(=O)N2CCC(C(=O)OC(C)C(=O)NC(N)=O)CC2)cc1C` (centres undefined)?
UBC13 inh: -5; SENP6 inh: -4; Apaf-1 inh: 2; SENP7 block: -2; SENP8 block-1: 11; SENP8 block-2: -5

What do the screens show for `Cc1cc([N+](=O)[O-])nn1CC(=O)NC1CCCCC1`?
UBC13 inh: 8; SENP6 inh: 15; Apaf-1 inh: 0; SENP7 block: 1; SENP8 block-1: -2; SENP8 block-2: 3

How did CCOc1cc(C(=S)N2CCN(C)CC2)ccc1OCC(=O)N1CCCC1 do in these assays?
UBC13 inh: -1; SENP6 inh: 12; Apaf-1 inh: -9; SENP7 block: -7; SENP8 block-1: 7; SENP8 block-2: -2

What do the screens show for `CC(=O)N1CCN(c2ccc(NC(=O)c3ccc(Cl)c(Cl)c3)cc2)CC1`?
UBC13 inh: 1; SENP6 inh: 2; Apaf-1 inh: -6; SENP7 block: 0; SENP8 block-1: 16; SENP8 block-2: -1

How did O=C(N/N=C/c1ccc([N+](=O)[O-])o1)C(=O)Nc1ccc(C(=O)O)cc1 do in these assays?
UBC13 inh: 2; SENP6 inh: 23; Apaf-1 inh: -13; SENP7 block: 1; SENP8 block-1: 33; SENP8 block-2: 4

How did COC(=O)c1ccc(NC(=O)C2CCCN2S(=O)(=O)c2ccc(C)cc2)cc1 (centres undefined) do in these assays?
UBC13 inh: 1; SENP6 inh: 19; Apaf-1 inh: -1; SENP7 block: 1; SENP8 block-1: -4; SENP8 block-2: -10

Results for O=[N+]([O-])c1ccc2nc(-c3ccccc3[N+](=O)[O-])[nH]c2c1 ?
UBC13 inh: -16; SENP6 inh: 7; Apaf-1 inh: 7; SENP7 block: -1; SENP8 block-1: 30; SENP8 block-2: 2

What do the screens show for `CC(C)=CCC/C(C)=C/CNC(=O)C[C@H]1C[C@H](C(=O)N2CCOCC2)[C@@]2(C)c3[nH]c4ccc(Cl)cc4c3CCN2C1=O`?
Apaf-1 inh: 42*; SENP7 block: 6; SENP8 block-1: 1; Apaf-1 inh conf2: 27; Rh110 interf inh: 10

What do the screens show for `Cc1cccc(Nc2c([N+](=O)[O-])cc(C(=O)N3CC(=O)Nc4ccccc43)cc2[N+](=O)[O-])c1`?
UBC13 inh: -41; SENP6 inh: -6; Apaf-1 inh: 12; SENP7 block: -1; SENP8 block-1: 28; SENP8 block-2: -3

How did O=C(NCCO)c1ccc2nc(-c3ccco3)c(-c3ccco3)nc2c1 do in these assays?
UBC13 inh: -7; SENP6 inh: 56*; Apaf-1 inh: 78*; SENP7 block: 23; SENP8 block-1: -192; SENP8 block-2: 37; Apaf-1 inh conf2: 23; Rh110 interf inh: 1

Results for CCCNc1c(F)c(F)c2c(C)c3ccccc3nc2c1F ?
UBC13 inh: -25; SENP6 inh: 25; Apaf-1 inh: 51*; SENP7 block: -1; SENP8 block-1: -37; SENP8 block-2: 1; Apaf-1 inh conf2: 33; Rh110 interf inh: 4

What do the screens show for `COc1ccc(C(CCN2CCOCC2)c2c(OC)cc(OC)c3c(-c4ccccc4)cc(=O)oc23)cc1` (centres undefined)?
Apaf-1 inh: 53*; SENP7 block: -4; SENP8 block-1: -104; Apaf-1 inh conf2: 2; Rh110 interf inh: 7

What do the screens show for `CN(C)CCCNC(=O)C[C@H]1C[C@H](C(=O)N2CCCCC2)[C@@]2(C)c3[nH]c4cc(-c5ccco5)ccc4c3CCN2C1=O`?
Apaf-1 inh: 42*; SENP7 block: 9; SENP8 block-1: -382; Apaf-1 inh conf2: 5; Rh110 interf inh: 1

What do the screens show for `CCOC(=O)c1cc(-c2ccc(/C=C3/C(=O)N(c4ccc(C(=O)O)cc4)N=C3C)o2)ccc1Cl`?
UBC13 inh: -46; SENP6 inh: -6; Apaf-1 inh: 50*; SENP7 block: -1; SENP8 block-1: 20; SENP8 block-2: 0; Apaf-1 inh conf2: 30; Rh110 interf inh: 7

How did Cc1ccc(N(C(=O)CNC(=O)c2ccco2)C(C(=O)NC2CCCC2)c2ccncc2)cc1C (centres undefined) do in these assays?
UBC13 inh: -4; SENP6 inh: -44; Apaf-1 inh: -3; SENP7 block: -7; SENP8 block-1: 15; SENP8 block-2: -4

How did CNC[C@@H]1Oc2ccc(NS(=O)(=O)c3ccc(Cl)cc3)cc2C(=O)N([C@H](C)CO)C[C@@H]1C do in these assays?
UBC13 inh: 42; SENP6 inh: 2; Apaf-1 inh: 45*; SENP7 block: -1; SENP8 block-1: 0; SENP8 block-2: 10; Apaf-1 inh conf2: 19; Rh110 interf inh: 18

How did CCOc1ccccc1N1CSC2=C(C#N)C(c3c(OC)ccc4ccccc34)CC(=O)N2C1 (centres undefined) do in these assays?
UBC13 inh: -58; SENP6 inh: 2; Apaf-1 inh: 41*; SENP7 block: 24; SENP8 block-1: -15; SENP8 block-2: 1; Apaf-1 inh conf2: 22; Rh110 interf inh: 4

How did Cc1cccc(NC(=O)c2sc3nc4c(c(-c5cccs5)c3c2N)CN(C)CC4)c1 do in these assays?
UBC13 inh: -57; SENP6 inh: 26; Apaf-1 inh: 50*; SENP7 block: 7; SENP8 block-1: -115; SENP8 block-2: 9; Apaf-1 inh conf2: 24; Rh110 interf inh: 13
